# Bioassay records deposited in PubChem by Broad Institute.
# Xi reactivation: X-chromosome reactivation activator; AID 743238; actives 0.055% (n = 360,000); XiGFP mouse fibroblasts, % GFP-positive cells imaging, 3 d; cells co-treated with 5-aza-dC sensitizer; scaled so ellipticine positive control = 100%; activation, % at 7.58 µM;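 active means mean normalized replicate activation at least 10% and every replicate at or above 10%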;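 further: 0% = median of on-plate neutral control wells and 100% = ellipticine 6 µM median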
#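 material = 68-5-11 XiGFP fibroblast line | medium = DMEM plus 5-aza-dC sensitizer | schedule = 3 days compound exposure | benchmarks = positive control ellipticine, 6 µM final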
# E-selectin induc: induces E-selectin expression in human endothelial cells. P16581. HUVEC E-selectin immunofluorescence imaging; normalized: neutral wells 0, TNF-alpha wells 100. activation, % at 7.58 µM. actives 0.37% (n = 260,000). AID 686992;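 active means mean E-selectin-positive cell signal at least 10% of the positive control, reached in at least 60% of replicates, without over 20% cell loss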
# Target sequence (P16581 whole entry, looked up): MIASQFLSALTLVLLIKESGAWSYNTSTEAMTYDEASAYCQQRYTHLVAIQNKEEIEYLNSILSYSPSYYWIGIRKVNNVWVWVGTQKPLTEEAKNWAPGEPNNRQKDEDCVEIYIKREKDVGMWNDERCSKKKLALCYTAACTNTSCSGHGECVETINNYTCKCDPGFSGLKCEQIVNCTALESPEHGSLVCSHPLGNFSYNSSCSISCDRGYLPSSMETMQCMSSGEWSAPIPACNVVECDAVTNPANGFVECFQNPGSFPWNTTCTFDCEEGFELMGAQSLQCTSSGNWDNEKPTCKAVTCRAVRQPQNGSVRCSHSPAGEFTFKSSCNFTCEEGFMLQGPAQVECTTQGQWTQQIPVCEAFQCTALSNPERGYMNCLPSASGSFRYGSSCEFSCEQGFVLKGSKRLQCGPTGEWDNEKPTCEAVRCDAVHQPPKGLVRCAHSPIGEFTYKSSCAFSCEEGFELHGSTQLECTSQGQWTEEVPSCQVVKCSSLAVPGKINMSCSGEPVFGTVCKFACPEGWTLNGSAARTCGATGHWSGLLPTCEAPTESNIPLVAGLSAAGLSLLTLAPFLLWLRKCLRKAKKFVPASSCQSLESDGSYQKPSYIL
#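 System: HUVEC, human umbilical vein endothelial cells; quantity: 3,000 cells/well; buffer or medium: EGM-2 medium, gelatin-coated wells; dosing: single-point compound dose; detection: immunofluorescence imaging; evaluation: % PE-positive cells; benchmarks: TNF-alpha, DMSO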
# * marks the source's active call; other numbers are inactive results; · = not tested or not shown; ! = repeats disagree. Only a selection was taken, and hits are over-represented in it overall.
SMILES,Xi reactivation,E-selectin induc
O=C(O)C[C@H]1C[C@@H]2c3cc(NC(=O)Nc4ccccc4)ccc3O[C@@H]2[C@H](CO)O1,0,0
O=C(C[C@H]1CC[C@H](NC(=O)c2ccncc2)[C@H](CO)O1)NCC1CC1,0,0
CNC[C@@H]1Oc2ccc(NS(=O)(=O)c3cccs3)cc2C(=O)N([C@@H](C)CO)C[C@@H]1C,0,0
C[C@H]1CCCCO[C@@H](CN(C)C(=O)C2CCCCC2)[C@@H](C)CN([C@@H](C)CO)C(=O)c2cc(N(C)C)ccc2O1,0,0
CC(OC(=O)c1nsc(Cl)c1Cl)C(=O)NCCc1ccccc1 (stereo not drawn),0,29*
CCOC(=O)N/N=C\c1ccc([N+](=O)[O-])s1,0,·
COc1ccc(-c2ccc3c(c2)S(=O)(=O)c2cccc(C(=O)NC4CCCC4)c2C3=O)cc1OC,0,·
Cc1[nH]c2ccccc2c1/C=N/Nc1ccccn1,-1,0
Cc1noc(C)c1NC(=O)N(C)C[C@@H]1Oc2ccc(NS(=O)(=O)c3cccs3)cc2C(=O)N([C@@H](C)CO)C[C@@H]1C,0,9
O=C(COC(=O)/C=C/c1ccc(F)cc1)Nc1ccc(Cl)cn1,0,·
CCCCN(C)CCNS(=O)(=O)c1ccc2c(c1)n(C)c(=O)c(=O)n2C,0,164*
C[C@@H]1CN([C@@H](C)CO)C(=O)c2cccc(NS(=O)(=O)c3cccs3)c2O[C@@H]1CN(C)Cc1ccc(Cl)c(Cl)c1,0,23
C[C@H](CO)N1C[C@H](C)[C@@H](CN(C)Cc2ccncc2)Oc2ccc(NS(C)(=O)=O)cc2CC1=O,0,-4
COc1ccc(S(=O)(=O)Nc2ccc3c(c2)C(=O)N([C@@H](C)CO)C[C@H](C)[C@@H](CN(C)Cc2ccc(Cl)c(Cl)c2)O3)cc1,0,80*
COc1cc2c3nnc(-c4ccc(F)cc4)c-3cn(Cc3cccc(C)c3)c2cc1OC,82*,0
Cc1ccccc1C(=O)N1CCN(c2ccc(N3CCOCC3)nn2)CC1,0,·
Cc1cc([N+](=O)[O-])ccc1NC(=O)/C=C/c1cccs1,0,·
COc1ccc2nc(C)cc(NCc3ccc(F)cc3)c2c1,97*,2
CC(=O)c1ccc(C(=O)Nc2ccc3c(c2)C(=O)NC3=O)cc1,0,0
C[C@H](CO)N1C[C@H](C)[C@H](CN(C)Cc2ccc(C(F)(F)F)cc2)Oc2ccc(NC(=O)C3CCCCC3)cc2CC1=O,-1,1
O=C(C1CCC1)N1CC[C@@H]2[C@@H](CO)Nc3ccc(C#Cc4ccc(F)cc4)cc3[C@@H]21,0,38*
CC(C)NC(=O)N(C)C[C@H]1Oc2c(NC(=O)CCCCCC(=O)Nc3ccccc3N)cccc2C(=O)N([C@H](C)CO)C[C@@H]1C,0,-15
C[C@@H]1CN([C@@H](C)CO)C(=O)c2cc(NC(=O)Nc3ccc4c(c3)OCO4)ccc2O[C@@H]1CN(C)CC1CCCCC1,0,19
COCCNC(=O)[C@@H]1[C@@H](CO)[C@@H]2Cn3c(cccc3=O)[C@@H]2N1Cc1ccccc1OC,0,0
COc1cc2c3nnc(-c4ccccc4)c-3cn(Cc3ccc(F)cc3)c2cc1OC,0,·
SMILES,Xi reactivation,E-selectin induc
O=C(CN1C(=O)c2cccc3cccc(c23)C1=O)NCCCO,0,63*
O=S(=O)(O)c1cc(O)c(N=Nc2ccc(O)cc2O)c2ccccc12,0,65*
Cc1noc(C)c1S(=O)(=O)Nc1ccc2c(c1)C(=O)N([C@H](C)CO)C[C@@H](C)[C@@H](CN(C)Cc1ccc3c(c1)OCO3)O2,0,44*
CNC[C@@H]1Oc2c(NC(=O)Nc3ccc(F)cc3)cccc2C(=O)N([C@@H](C)CO)C[C@H]1C,-1,-2
Cc1ccc(-c2ccc3c(c2)O[C@@H](CN(C)CC2CC2)[C@@H](C)CN([C@@H](C)CO)S3(=O)=O)cc1,-1,0
C[C@H]1CN([C@@H](C)CO)C(=O)c2cccc(NC(=O)Nc3ccc(C(F)(F)F)cc3)c2O[C@H]1CN(C)Cc1ccncc1,0,-4
C[C@H]1CN([C@@H](C)CO)C(=O)Cc2cc(NS(=O)(=O)c3ccccc3)ccc2O[C@H]1CN(C)Cc1ccc(C(F)(F)F)cc1,0,42*
Cc1ccc(S(=O)(=O)Nc2ccc3c(c2)CC(=O)N([C@H](C)CO)C[C@H](C)[C@H](CN(C)C(=O)Nc2ccccc2)O3)cc1,-1,·
CCCNC(=O)N(C)C[C@@H]1Oc2cc(-c3ccccc3F)ccc2S(=O)(=O)N([C@H](C)CO)C[C@@H]1C,-1,0
C[C@@H]1CN([C@@H](C)CO)C(=O)c2cc(NC(=O)C3CCCCC3)ccc2O[C@@H](C)CCCCO[C@H]1CN(C)S(=O)(=O)c1cccs1,-1,0
C[C@@H]1CN([C@@H](C)CO)S(=O)(=O)c2ccc(Br)cc2O[C@H]1CN(C)S(=O)(=O)c1ccc(F)cc1,-1,0
CC(C)NC(=O)Nc1ccc2c(c1)C(=O)N([C@H](C)CO)C[C@@H](C)[C@@H](CN(C)Cc1ccc(-c3ccccc3)cc1)O2,0,0
COc1ccc(CN(C)C[C@@H]2Oc3ccc(NC(=O)Nc4ccc(F)cc4)cc3CC(=O)N([C@H](C)CO)C[C@@H]2C)cc1,0,76*
Cc1ccc(S(=O)(=O)N(C)C[C@@H]2OCCCC[C@@H](C)Oc3ccc(NS(C)(=O)=O)cc3C(=O)N([C@@H](C)CO)C[C@@H]2C)cc1,0,0
COc1ccc(CN(C)C[C@H]2Oc3ccc(NC(=O)Nc4ccc(F)cc4)cc3CC(=O)N([C@H](C)CO)C[C@H]2C)cc1,0,-4
CC=Cc1ccc2n(c1=O)C[C@@H]1[C@@H](CO)[C@H](C(=O)NCc3ccncc3)N(Cc3cncnc3)[C@H]21 (mixture of isomers),0,0
COc1ccc(NC(=O)Nc2ccc3c(c2)C(=O)N([C@H](C)CO)C[C@@H](C)[C@@H](CN(C)Cc2ccncc2)O3)cc1,1,5
Cc1ccccc1S(=O)(=O)NCc1cccnc1,0,·
C[C@@H]1CN([C@@H](C)CO)C(=O)Cc2cc(NC(=O)Cc3cn(C)c4ccccc34)ccc2O[C@@H]1CN(C)Cc1ccccc1,0,0
S=C(NCc1ccco1)N1CCC(c2nc3ccccc3o2)CC1,0,60*
COc1cccc(NC(=O)N2C[C@H](O)COC[C@H]3O[C@@H](CC(=O)NC4CCCC4)CC[C@@H]32)c1,0,0
CN(C)c1ccc(C=c2c3ccccc3n3c2cc(-c2ccccc2)[n+]3C)cc1,5,140*
